The source of these data is PubChem BioAssay AID1556 (The Scripps Research Institute Molecular Screening Center, 2009).

Out of some 290,000 compounds screened, about 1,300 (0.45%) were called active.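 Rule for the calls: active = inhibition above the mean plus 3 SD of all compounds in the same screening run (cut at about 4.5% in these data); inactive = the rest.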 The sample as a whole holds a higher share of actives than the screen did.

The subject of the experiment is metallo-beta-lactamase IMP-1 (Pseudomonas aeruginosa). Briefly: IMP-1 metallo-beta-lactamase inhibitors, primary screen, biochemical, epi-absorbance readout, Pseudomonas aeruginosa enzyme (AID 1556).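 Note: 0% = IMP-1 with DMSO and 100% = DMSO wells lacking enzyme.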 The conditions noted are these: purified IMP-1, nitrocefin hydrolysis, epi-absorbance fluorescence; at 5.6 µM; active compounds read high. The gist of the method:
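System: Purified recombinant IMP-1 metallo-beta-lactamase enzyme | Measured by: Fluorescence quenching readout, ex 480/em 530 nm | Replication: Singlicate | Incubation: 15 min preincubation plus 25 min reaction at 25 °C | Evaluation: Percent inhibition from optical density relative to buffer-blank wells | Benchmarks: DMSO with and without IMP-1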
As for `COc1ccccc1C(=O)N(Cc1ccc(C)o1)C1CCS(=O)(=O)C1` (centres undefined), the inhibition (usually the drop in the measured response relative to a control, in per cent) is -3.51% (inactive).

Take `COc1cc(C(=S)N2CCOCC2)cc(OC)c1OC(=O)c1ccc([N+](=O)[O-])cc1[N+](=O)[O-]`: the inhibition was -5.07% (inactive).

Turning to `CCNS(=O)(=O)c1ccc(NC(=O)Nc2cccc(OC)c2)cc1`, the inhibition is -2.27% (inactive).

As for `O=C(Nc1ccc(C(=O)N2CCCCC2)cc1)c1cccc([N+](=O)[O-])c1`, the inhibition was -1.61% (inactive).

Turning to `CC1=C(C(=O)Nc2ccccc2)C(c2ccco2)C(C#N)=C(SCC(N)=O)N1` (centres undefined), the inhibition was -0.1% (inactive).

With `Cc1cc(C)nc(N2C(=O)CC(Cc3ccccc3)C2=O)n1` (centres undefined), the inhibition is -2.26% (inactive).

`O=C(CSc1nnnn1-c1ccc(O)cc1)N1N=C(c2ccc3ccccc3c2)CC1c1ccccc1` (centres undefined): the inhibition was -2.75% (inactive).

For the compound `COc1ccccc1CC(=O)Nc1ccc(S(=O)(=O)N2CCCC2)cc1`, the inhibition is -1.76% (inactive).

`CSc1ccc(S(=O)(=O)N2CCC(C(=O)NCc3ccncc3)CC2)cc1`: the inhibition is -1.8% (inactive).

Consider `COc1cc(OC)cc(-c2cc3nc(C4CCN(C(=O)OC(C)(C)C)CC4)cc(=O)n3[nH]2)c1`, for which the inhibition is -4.79% (inactive).

Consider `CCOc1ccc(-n2c(SCC(=O)OC)nc3sc4c(c3c2=O)CCN(C)C4)cc1`, for which the inhibition was 1.15% (inactive).

With `O=C(NCc1cccs1)c1ccc(CS(=O)Cc2ccccc2Cl)o1` (centres undefined), the inhibition was -3% (inactive).

Turning to `CCC(=C/c1sc2ccc3ccccc3c2[n+]1C)/C=C1\Sc2ccc3ccccc3c2N1C`, the inhibition is 17.3% (active).

`CS(=O)(=O)c1sc2nc(-c3ccccc3)cc(-c3ccccc3)c2c1N`: the inhibition is 5.43% (active).

Turning to `COc1ccccc1C(=O)NNC(=O)CCN1C(=O)/C(=C\c2ccccc2)SC1=S`, the inhibition was -0.96% (inactive).

For `O=C(COC(=O)c1ccc(N2CCCC2=O)cc1)c1ccc(OC(F)F)cc1`, the inhibition was -0.84% (inactive).

With `Oc1ccc2ccc3cccc[n+]3c2c1`, the inhibition was 34.3% (active).

Regarding `COc1ccc(Cl)cc1S(=O)(=O)Nc1cccc(C(=O)O)c1`, the inhibition is -2.2% (inactive).

With `CC(=O)N1c2ccc(S(=O)(=O)N3CCC(C(=O)NCc4ccc(F)cc4)CC3)cc2CC1C` (centres undefined), the inhibition was -3.57% (inactive).

On to `C=CCN1CCN(C(=O)CCCc2ccccc2)CC1`, for which the inhibition is -0.18% (inactive).

As to `CCc1ccccc1N(CC(=O)NCC1CCCO1)C(=O)CCC(=O)Nc1nccs1` (centres undefined), the inhibition was -4.39% (inactive).

For the compound `COC(=O)c1cc(C(=O)NC(C)C2CC3CCC2C3)cc([N+](=O)[O-])c1` (centres undefined), the inhibition is -3.23% (inactive).

Consider `O=C(/C=C/c1ccco1)Nc1cccc(-c2nc3ccccc3[nH]2)c1`, for which the inhibition is -2.53% (inactive).

On to `N#Cc1ccccc1CN1C(=O)S/C(=C/c2cccn2-c2cccc(C(=O)O)c2)C1=O`, for which the inhibition was 20.9% (active).

Turning to `FC(F)(F)C1CCCN(c2nsc3ccccc23)C1` (centres undefined), the inhibition is -3.15% (inactive).

As to `O=S(=O)(Cc1cc(Cl)nc(-c2cccnc2)n1)c1ccccc1`, the inhibition was 0.12% (inactive).

As to `CCc1ccc(OCC(=O)NCC(c2ccc(Cl)cc2)N2CCCCC2)cc1` (centres undefined), the inhibition is -1.02% (inactive).

Regarding `NC(=O)c1ccc(NC(=O)COC(=O)c2c3c(nc4ccccc24)/C(=C\c2ccc4c(c2)OCO4)CCC3)cc1`, the inhibition was 19.6% (active).

Take `CCCCCCC(O)(CCN1CCCCC1)c1ccccc1` (centres undefined): the inhibition was -1.94% (inactive).

`Cc1cc(C)c2cc(CN(Cc3cccs3)Cc3nnnn3CC3CCCO3)c(=O)[nH]c2c1` (centres undefined): the inhibition is -1.83% (inactive).

For the compound `CCOc1ccc(NC(=O)N2CCN(CC)CC2)cc1`, the inhibition is -1.66% (inactive).

Turning to `Cc1ccccc1NC(=O)Cn1cc(C(=O)C2CC2)c2ccccc21`, the inhibition is -0.7% (inactive).

In the case of `Cc1ccccc1C(=O)NC(=S)Nc1ccc(N2CCN(C(=O)c3ccccc3)CC2)cc1`, the inhibition was -0.21% (inactive).

On to `C[n+]1ccc(/C=C/c2c[nH]c3ccccc23)cc1`, for which the inhibition is 11.3% (active).

Regarding `Cc1ccccc1CNC(=O)CCC(=O)N1Cc2ccccc2Oc2ncccc21`, the inhibition was -3.43% (inactive).

`O=C1CC(Cc2ccccc2)C(=O)N1c1ccc(Cl)cn1` (centres undefined): the inhibition is -3.13% (inactive).

As for `O=C1CSC(=S)N1/N=C/c1ccc(O)c([N+](=O)[O-])c1`, the inhibition was 10.3% (active).

As to `Cc1nccc(-c2ccc(-n3c(C)ccc3C)cc2)n1`, the inhibition is -1.5% (inactive).

Turning to `CCOc1cccc(/C=N/N2C(=O)CSC2=S)c1O`, the inhibition was -2.38% (inactive).

For `O=C(NCc1cccc(Cl)c1)C1CCN(c2nnc(N3CCCC3=O)s2)CC1`, the inhibition is -2.2% (inactive).

As for `CCCN(CCC)c1nc2c(C)cccn2c(=O)c1/C=C1/SC(=S)N(Cc2ccco2)C1=O`, the inhibition is 7.59% (active).

Take `Cc1ccc(Oc2nc(-c3ccccn3)nc3ccccc23)cc1`: the inhibition is -3.21% (inactive).

Take `Cc1c(CCC(=O)O)c(=O)oc2c(C)c(OCc3ccccc3Cl)ccc12`: the inhibition was 11.5% (active).

As to `COc1ccccc1C(=O)NN1C(=O)C2C3C=CC(O3)C2C1=O` (centres undefined), the inhibition is -3.22% (inactive).

As to `CCOc1cc(NC(=O)Nc2ccccc2)c(OCC)cc1NC(=O)CC`, the inhibition is 1.47% (inactive).

As for `Cc1cccc(NS(=O)(=O)c2ccc([N+](=O)[O-])cc2)n1`, the inhibition is -1.07% (inactive).

Turning to `O=C(Cc1cccs1)Nc1cccc(-c2nc3ccccc3[nH]2)c1`, the inhibition was -5.9% (inactive).

As to `O=C(NCCCc1ccccc1)C(=O)NCC1OCCN1S(=O)(=O)c1ccccc1` (centres undefined), the inhibition was -6.52% (inactive).

With `Cc1ccc(CSCC2Nc3ccc(C(=O)N4CCN(c5ccc(F)cc5)CC4)cc3NC2=O)cc1` (centres undefined), the inhibition was -4.03% (inactive).

Regarding `COc1ccccc1-c1sc2ccccc2c1-c1ccc(C(C)=O)cc1`, the inhibition was 1.15% (inactive).

Take `O=C(CCS(=O)(=O)c1ccc(Br)cc1)NCCc1ccc(Cl)cc1`: the inhibition is 0.69% (inactive).

Consider `CN(CC1CCCO1)S(=O)(=O)c1ccc(C(=O)Nc2ccc(F)cc2)cc1` (centres undefined), for which the inhibition was -2.19% (inactive).

On to `CCSc1nnc(SCC(=O)NNC(=O)c2ccccc2F)s1`, for which the inhibition is -3.43% (inactive).

On to `CCCCC(=O)Nc1nc(C)c(-c2csc(Nc3ccc(Cl)cc3)n2)s1`, for which the inhibition was 0.37% (inactive).

On to `COc1cccc(OCC(=O)NNC(=O)c2cnccn2)c1`, for which the inhibition is -3% (inactive).

As for `Cc1ccc(CN2CCCOCCS2(=O)=O)cc1`, the inhibition is -1.66% (inactive).

Consider `CCC1=C/C(=C\c2ccc3c(c2)OCO3)C(=O)S1`, for which the inhibition is 6.67% (active).

In the case of `N#C/C(=C\c1cccnc1)C(=O)Nc1ccc(SC(F)F)cc1`, the inhibition is -1.66% (inactive).

`CCCc1cc(C(=O)Nc2ccc(C(=O)OC)cc2)cs1`: the inhibition was -3.3% (inactive).
